From PMC8738139 (Neuron, 2021)

Target: CNGA1 (Homo sapiens, UniProt P29973+Q14028)
Assay: cryo-EM structures
Format: cell-based
In short: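 HEK293 cells co-transfected with human CNGA1/B1 and a GFP marker, then trypsinised and re-plated 48 h later. Whole-cell currents recorded at 100 mV. Pipette: 140 mM KCl, 5 mM EGTA, 10 mM HEPES pH 7.4, 1 mM cGMP. Bath: 140 mM NaCl, 4 mM KCl, 1 mM EGTA, 10 mM HEPES pH 7.4 plus varied test compound. Ki from Hill fit; mean ± SEM, n=5.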

Sequence of CNGA1 (P29973 141-686): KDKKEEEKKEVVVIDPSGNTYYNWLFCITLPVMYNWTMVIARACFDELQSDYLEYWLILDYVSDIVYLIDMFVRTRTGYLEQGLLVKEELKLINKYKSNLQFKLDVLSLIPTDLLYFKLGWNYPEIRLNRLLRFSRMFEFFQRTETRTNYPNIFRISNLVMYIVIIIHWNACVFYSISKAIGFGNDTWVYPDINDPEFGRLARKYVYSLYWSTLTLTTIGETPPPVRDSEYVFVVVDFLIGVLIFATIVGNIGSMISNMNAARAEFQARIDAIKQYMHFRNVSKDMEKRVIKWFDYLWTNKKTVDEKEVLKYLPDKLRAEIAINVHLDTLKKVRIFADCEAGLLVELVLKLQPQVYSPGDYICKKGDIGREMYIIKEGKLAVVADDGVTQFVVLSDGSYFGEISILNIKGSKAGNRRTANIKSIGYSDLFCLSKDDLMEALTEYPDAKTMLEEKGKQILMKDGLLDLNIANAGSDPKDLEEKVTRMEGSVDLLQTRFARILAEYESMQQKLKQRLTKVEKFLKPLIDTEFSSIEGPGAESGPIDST
Sequence of CNGA1 (Q14028 456-1251): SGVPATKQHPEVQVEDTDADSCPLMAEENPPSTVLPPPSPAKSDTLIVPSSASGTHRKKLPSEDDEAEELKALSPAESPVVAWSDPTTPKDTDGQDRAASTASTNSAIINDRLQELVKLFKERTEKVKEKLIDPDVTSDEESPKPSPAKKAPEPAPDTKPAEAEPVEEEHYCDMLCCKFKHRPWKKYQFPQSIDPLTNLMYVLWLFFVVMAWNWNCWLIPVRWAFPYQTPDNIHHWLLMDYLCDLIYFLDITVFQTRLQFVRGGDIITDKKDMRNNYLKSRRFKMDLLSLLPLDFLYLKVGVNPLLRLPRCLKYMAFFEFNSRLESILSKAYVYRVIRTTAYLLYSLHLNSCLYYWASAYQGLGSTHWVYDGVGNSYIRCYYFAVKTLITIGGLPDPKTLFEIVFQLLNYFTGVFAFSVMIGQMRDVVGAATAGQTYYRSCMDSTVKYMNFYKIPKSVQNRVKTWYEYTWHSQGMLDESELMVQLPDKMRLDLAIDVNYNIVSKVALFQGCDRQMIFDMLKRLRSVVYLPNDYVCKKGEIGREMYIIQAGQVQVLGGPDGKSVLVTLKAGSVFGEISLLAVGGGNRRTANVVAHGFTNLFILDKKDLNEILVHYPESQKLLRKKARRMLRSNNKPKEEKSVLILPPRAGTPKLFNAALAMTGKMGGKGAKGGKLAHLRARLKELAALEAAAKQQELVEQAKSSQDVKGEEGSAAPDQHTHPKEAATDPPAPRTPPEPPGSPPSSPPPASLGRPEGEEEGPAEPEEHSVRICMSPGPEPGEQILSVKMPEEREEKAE

Ki: 3.68 ± 0.13 µM
Compound: COc1ccc([C@H]2Sc3ccccc3N(CCN(C)C)C(=O)[C@H]2OC(C)=O)cc1 [L-cis-Diltiazem]
